This note sets out measurements from ChEMBL document CHEMBL1122896, “Comparative computer graphics and solution studies of the DNA interaction of substituted anthraquinones based on doxorubicin and mitoxantrone” (1985).

In assay [1] the test system is Mus musculus. The assay can be described thus: In vivo antileukemic activity against P-388 cells in mice and the treated /control value was determined at schedule Q01Dx01 at a dose of 16 mg/kg. It is filed as functional. An outline of the steps: (§1)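 Mice bearing P-388 leukaemia received the hydrochloride salts as a single dose on day 3 after inoculation (Q01D×01). Activity is expressed as treated/control (T/C).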

Assay [2] has as its system Nucleic Acid. The assay is described as follows: Concentration to give comigration of ccc PM-2 DNA with nicked PM-2 DNA under electrophoresis was evaluated. It counts as nucleic-acid assay. Conditions: unidentified phage. The essentials: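 Agarose tube gels (1%, pH 7.4 Tris-Cl/EDTA/NaCl/acetate buffer) contained drug at final 0.00–1.00 µg/mL. PM-2 ccc-DNA was loaded with drug at a 5:1 DNA phosphate:drug ratio and run at 45 V, 20–25 °C, for 3–4 h. Gels were stained with ethidium. The critical concentration is where ccc-DNA comigrates with nicked PM-2 DNA.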

Assay [3] concerns Mus musculus. The assay can be described thus: In vivo antileukemic activity against P-388 cells in mice and the treated /control value was determined at schedule Q01Dx01 at a dose of 4 mg/kg. It is filed as functional. An outline of the steps:
as §1

Assay [4] relates to Nucleic Acid. The assay is described as follows: Compound was evaluated for DNA binding affinity. It counts as nucleic-acid assay. To be noted: Bos taurus. The essentials: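 Drug solution (5 × 10^-5 M, 3 mL; three samples) was titrated with sequential aliquots of 2.5 × 10^-3 M DNA. Absorbance was read at the unbound-drug λmax after equilibration, against a buffer blank. Free and bound drug were derived from the fractional decrease in extinction. Affinity K and site number n were taken from a Scatchard plot.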

The test system of assay [5] is Mus musculus. The assay is described as follows: In vivo antileukemic activity against P-388 cells in mice and the treated /control value was determined at schedule Q01Dx01 at a dose of 1 mg/kg. It is filed as functional. An outline of the steps: as §1
Assay [6] concerns HEp-2. The assay is described as follows: Antiproliferative effect against Hep2 cell lines at a concentration of 10.0 uM. It is filed as functional, Homo sapiens.
In assay [7] the test system is HeLa. The assay can be described thus: Antiproliferative effect against HeLa cell lines at a concentration of 10.0 uM. It is filed as functional, Homo sapiens.
In assay [8] the test system is Mus musculus. The assay can be described thus: In vivo antileukemic activity against P-388 cells in mice and the treated /control value was determined at schedule Q01Dx01 at a dose of 8 mg/kg. It is filed as functional. The essentials:
as §1

The subject of assay [9] is Mus musculus. The assay is described as follows: In vivo antileukemic activity against P-388 cells in mice and the treated /control value was determined at schedule Q01Dx01 at a dose of 2 mg/kg. It counts as functional. The essentials: as §1
The subject of assay [10] is Mus musculus. The assay is described as follows: In vivo antileukemic activity against P-388 cells in mice and the treated /control value was determined at schedule Q01Dx01 at a dose of 32 mg/kg. It counts as functional. An outline of the steps:
as §1

Assay [11] concerns Mus musculus. The assay can be described thus: In vivo antileukemic activity against P-388 cells in mice and the treated /control value was determined at schedule Q01Dx01 at a dose of 128 mg/kg. It counts as functional. The essentials:
as §1

The subject of assay [12] is Mus musculus. The assay can be described thus: In vivo antileukemic activity against P-388 cells in mice and the treated /control value was determined at schedule Q01Dx01 at a dose of 64 mg/kg. It counts as functional. The essentials:
as §1

Assay [13] concerns HEp-2. The assay is described as follows: Antiproliferative effect against Hep2 cell lines at a concentration of 1 uM. It counts as functional, Homo sapiens.
For assay [14], the system named is HeLa. The assay is described as follows: Antiproliferative effect against HeLa cell lines at a concentration of 1 uM. It counts as functional, Homo sapiens.
Assay [15] deals with Mus musculus. The assay is described as follows: In vivo antileukemic activity against P-388 cells in mice and the treated /control value was determined at schedule Q04Dx03 at a dose of 4 mg/kg.
Assay [16] has as its system Mus musculus. The assay can be described thus: In vivo antileukemic activity against P-388 cells in mice and the treated /control value was determined at schedule Q04Dx03 at a dose of 8 mg/kg.
The subject of assay [17] is Mus musculus. The assay can be described thus: In vivo antileukemic activity against P-388 cells in mice and the treated /control value was determined at schedule Q04Dx03 at a dose of 16 mg/kg.

With `CCN(CC)CCNc1cccc2c1C(=O)c1ccccc1C2=O`, the T/C is 95 in assay [1]; 100 in assay [3]; 105 in [5]; 100 in assay [8]; 98 in assay [9]. In [2], this compound yielded a Critical concentration of 0.8 µg/mL. Also, in [4], the Affinity constant turned out to be 1.48e+06 M⁻¹. The “No. of untreated cells” value worked out at 92% in [6] and 96% in assay [7].
Consider `CCN(CC)CCNc1ccc(NCCN(CC)CC)c2c1C(=O)c1ccccc1C2=O`, for which the T/C in assay [1] was 112; in assay [3], 100; in assay [5], 117; in assay [10], 103; in assay [11], 111; in assay [12], 97. For the same compound, the T/C in [8] was 107; in assay [9] it was 95. The compound further returned a Critical concentration in assay [2] of 0.16 µg/mL. The Affinity constant in assay [4] is 3.17e+06 M⁻¹. The entries for the “No. of untreated cells” value in [13] and in assay [14] were 88% and 98%, respectively.
With `CCN(CC)CCNc1cccc2c1C(=O)c1c(NCCN(CC)CC)cccc1C2=O`, the T/C in assay [15] amounted to 91; in assay [16], 98; in [3] it was 105; in assay [8], 107; in assay [9], 104; in assay [17], 102. Besides, the Critical concentration in assay [2] was 0.4 µg/mL. In addition, the Affinity constant in assay [4] amounted to 1.71e+06 M⁻¹. The results for the “No. of untreated cells” value in [6] and in [7] were 84% and 64%, respectively.
Turning to `CCN(CC)CCNc1cccc2c1C(=O)c1cccc(NCCN(CC)CC)c1C2=O`, the T/C worked out at 105 in assay [1]; 107 in [3]; 102 in [5]; 100 in [10]; 92 in [11]; 105 in assay [12]. The T/C in assay [8] and in assay [9] was 98 each time. Also, the Critical concentration in [2] amounted to 0.16 µg/mL. In assay [4], the Affinity constant was determined as 3.97e+06 M⁻¹. Also, the “No. of untreated cells” value is listed as 64% in assay [13] and 75% in [14].
With `COc1cccc2c1C(=O)c1c(O)c3c(c(O)c1C2=O)C[C@@](O)(C(=O)CO)C[C@@H]3O[C@H]1C[C@H](N)[C@H](O)[C@H](C)O1` [DOXORUBICIN], the “No. of untreated cells” value turned out to be 56% in assay [13] and 52% in assay [14].
